# Compound activity (PubChem BioAssay)
# MC4R ag barr: MC4R agonists recruiting beta-arrestin, primary screen, cell-based, luminescence, agonist arm of biased-ligand search | AID 540308, 2011 | Melanocortin receptor 4 (Homo sapiens), P32245 | U2OS MC4R beta-arrestin complementation; percent of melanotan II response, DMSO zero | activation, % at 8.9 µM | hit rate 0.98% among 360,000;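 active = activation above a per-plate cutoff, the mean activation of sample wells on that plate plus 3 SD, cut at about 8% in these data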
# m5-HT2A agonist: mouse Htr2a agonists via beta-arrestin recruitment, primary screen, cell-based, luminescence; CHO-K1 mHTR2A beta-arrestin complementation; percent of 30 µM serotonin response; activation, % at 7.6 µM; 5-hydroxytryptamine receptor 2A (Mus musculus), P35363; hit rate 0.66% among 360,000;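 active = activation above a run cutoff, the mean activation of all tested compounds plus 3 SD, cut at about 14% in these data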;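 note: 0% = plate median of compound wells and 100% = 30 µM serotonin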
# Target sequence (P35363 whole entry, looked up): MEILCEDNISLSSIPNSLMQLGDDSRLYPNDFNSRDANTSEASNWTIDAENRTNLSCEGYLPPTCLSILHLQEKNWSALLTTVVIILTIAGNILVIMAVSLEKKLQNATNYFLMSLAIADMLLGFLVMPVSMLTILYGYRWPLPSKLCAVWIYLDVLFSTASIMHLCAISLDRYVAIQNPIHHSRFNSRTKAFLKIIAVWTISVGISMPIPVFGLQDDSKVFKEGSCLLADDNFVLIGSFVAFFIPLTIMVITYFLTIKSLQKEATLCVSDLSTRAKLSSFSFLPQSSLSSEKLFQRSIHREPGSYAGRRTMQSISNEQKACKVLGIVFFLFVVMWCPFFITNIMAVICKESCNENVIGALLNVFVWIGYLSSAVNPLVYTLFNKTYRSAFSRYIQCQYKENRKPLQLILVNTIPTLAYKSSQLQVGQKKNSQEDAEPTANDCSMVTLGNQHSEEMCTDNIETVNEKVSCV
# MC4R antagonist: MC4R antagonists of cAMP signaling, primary screen, cell-based, TR-FRET, antagonist arm of biased-ligand search; MC4R-expressing cells, MTII-stimulated cAMP, LANCE TR-FRET; hit rate 0.48% among 360,000; Melanocortin receptor 4 (Homo sapiens), P32245; inhibition, % at 6.5 µM;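 active = inhibition above its plate's cutoff, the mean of tested wells on that plate plus 3 SD, cut at about 29% in these data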;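 note: 0% = Melanotan II alone and 100% = Melanotan II plus saturating MCL0020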
#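 Assay system: U2OS-MC4R stable cell line; Also added: Melanotan II; Technique: Eu-cAMP/anti-cAMP TR-FRET, emission 671 nm; Times: 30-min compound, 1-h challenge, 1-h detection, room temperature.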
# EBI2 block: EBI2 receptor antagonists, beta-arrestin recruitment, primary screen, cell-based, luminescence, 7a,25-OHC stimulation, uHTS. AID 651636, 2012. 7a,25-OHC stimulated. hit rate 0.81% among 360,000. G-protein coupled receptor 183 (Homo sapiens), P32249. inhibition, % at 5 µM; in the data active = inhibition above about 38%;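 note: enzyme fragment complementation signal reports receptor beta-arrestin coupling in cells; 0% = agonist plus DMSO wells and 100% = wells without agonist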
# Starred values were filed as active, the others as inactive; . = no result given. Compounds with a hit are over-represented: about 2.8% of the library has one in this group of screens.
SMILES,MC4R ag barr,m5-HT2A agonist,MC4R antagonist,EBI2 block
CCOc1ccc(C(=O)Nc2nc(C)c(C(=O)OC)s2)cc1,8.3*,-4,11,1
COC(=O)c1ccc(NC(=O)C2CCCN(S(=O)(=O)c3cnc[nH]3)C2)cc1 (stereo not given),0,17*,-4,-3
COc1ccc(CCn2c(C)cc(C(=O)CSc3nnnn3-c3ccccc3)c2C)cc1,8.7*,-2,-19,8
CSc1ccccc1-c1nnc(-c2ccc(Cl)cc2Cl)o1,-1,4,5,-5
O=[N+]([O-])c1ccc(N/N=C/c2cccc(O)c2O)cc1,-5,-10,-1,20
O=C(NCc1cccnc1)/C(=C\c1ccc(-c2ccc(Cl)c(Cl)c2)o1)S(=O)(=O)c1ccccc1,0,-5,27,64*
COc1ccc(Cc2nc3ccc(C(=O)N4CCN(C)C(C)C4)cc3o2)cc1OC (stereo not given),-1,0,7,2
C[C@@H]1CN([C@H](C)CO)C(=O)CCCn2nncc2CO[C@H]1CN(C)Cc1ccc2c(c1)OCCO2,0,-1,1,-6
O=C(CSc1nc(Nc2ccccc2)nc(N2CCOCC2)n1)Nc1ccccc1Cl,-1,0,9,18
Cc1cccc(C(=O)OCC(=O)c2ccc3c(c2)OCO3)c1O,-1,-7,0,4
Cc1c(C(=O)NCc2ccccc2C(F)(F)F)sc(=O)n1Cc1ccccc1C#N,0,0,14,-4
Clc1cccc(Cl)c1CSc1nnc(-c2ccncc2)s1,31*,1,7,-53
O=C(Nc1ccc(Br)cc1F)c1ccc2nsnc2c1,8.8*,-3,3,-1
OCCCNC(=S)Nc1ccc2nccnc2c1,0,9,16,-2
CCCc1cnc(NCCNCC(O)COc2ccc(Cl)c(Cl)c2)nc1 (stereo not given),8.4*,1,7,7
O=C(/C=C/c1cccc([N+](=O)[O-])c1)c1ccc([N+](=O)[O-])o1,-3,1,30*,9
Cc1ccc(/C=C/C(=O)OCC(=O)NC(=O)NCc2ccco2)cc1,0,3,-1,35
CC1=NN(c2ccc(Cl)cc2)C(=O)/C1=C\c1cccn1-c1ccc(S(N)(=O)=O)cc1,-2,5,8,60*
COc1cc(/C=C(/C#N)c2nc3ccccc3[nH]2)ccc1Oc1ncccc1[N+](=O)[O-],14*,5,8,5
OC(CNCC1CCCO1)Cn1c2ccc(Cl)cc2c2cc(Cl)ccc21 (stereo not given),8.9*,2,-7,-14
CCc1cc2cc(C(=O)Nc3ccc(F)cc3)sc2s1,1,2,0,2
Cc1cc(=O)oc2cc(NC(=O)C3COc4ccccc4O3)ccc12 (stereo not given),11*,3,13,3
CC1=CC(C)C(=O)N(CCN2CCOCC2)C(C)=C1 (stereo not given),-2,-3,8,-6
CCOC(=O)CSc1c(-c2cccs2)[nH]c2ccccc12,8.6*,0,2,4
COc1cccc(N=c2oc3ccc(OC)cc3cc2-c2nc3ccccc3[nH]2)c1,8.5*,1,-15,9
SMILES,MC4R ag barr,m5-HT2A agonist,MC4R antagonist,EBI2 block
CCCCNC(=O)CSc1nc2ccccc2c(=O)n1CC1COc2ccccc2O1 (stereo not given),9.4*,4,6,15
CCNC(=O)C1CCCN(Cc2cc(-c3ccccc3)on2)CC1 (stereo not given),-1,-4,-2,-5
O=S1(=O)N[C@H](Cc2ccccc2)COc2cccc(N3CCN(Cc4ccccc4F)CC3)c21,.,-6,.,6
O=C(NNc1ccc(O)cc1)c1ccc(Br)cc1,-2,-1,4,59*
O=C(CNc1ccc2ccccc2c1)N/N=C/c1ccc([N+](=O)[O-])o1,11*,4,-9,8
CCCCCC(=O)N1C[C@@H](n2cc(C3CC3)nn2)[C@H](O)C[C@@H]1c1ccc(C)cc1,1,-2,-3,8
COc1ccc(-c2nnc3n2N=C(C)CS3)cc1,-1,3,8,-11
CCCN(CC(=O)Nc1ccccc1C)C(=O)c1cc2ccccc2oc1=O,-1,2,8,-12
CCCCN(C(=O)CCC(=O)Nc1cc(C)on1)C(C(=O)NC1CCCC1)c1ccc(OC)cc1 (stereo not given),1,4,13,5
COC(=O)c1sc(NC(=O)c2ccncc2)nc1C,-1,0,0,2
COC(=O)c1cccc(NC(=O)Nc2ccc(Cl)cc2Cl)c1,9.0*,-1,2,-10
Cc1ccc2nc(-c3ccc(NC(=O)COC(=O)c4ccco4)cc3)sc2c1,-1,4,-13,-6
Cc1nc2ccccn2c1C(=O)/C=C/c1cccc([N+](=O)[O-])c1,-1,-2,4,42*
COc1ccc(C(=O)/C=C2/C(=O)Nc3ccccc32)cc1,1,0,11,63*
CCOCCCn1c(SCC(=O)NCc2ccco2)nc2c(sc3ccccc32)c1=O,9.4*,4,20,18
Cc1cccc(OCC(=O)Nc2ccc(N3CCN(C(=O)c4ccccc4)CC3)cc2)c1,-3,3,0,19
O=C(Nc1cc(C(F)(F)F)cc(C(F)(F)F)c1)c1ccc(Cn2cc(C(F)(F)F)ccc2=O)cc1,8.4*,1,3,-2
CC1CCc2c(sc3nc(C(C)(C)C)nc(N4CCN(C(=O)CCl)CC4)c23)C1 (stereo not given),19*,2,23,-3
Cc1ccc(S(=O)(=O)c2ccc([N+](=O)[O-])o2)cc1,-3,-10,88*,31
O=C(NC(=S)Nc1ccc2oc(-c3ccncc3)nc2c1)c1ccccc1F,-2,4,7,17
CCOc1cc(/C=C2/C(=N)N3C=CSC3=NC2=O)ccc1OCCCOc1ccccc1C,9.4*,1,3,-5
CCNC(=O)C1(C)CCN(C(=O)c2ccccc2F)C1 (stereo not given),0,-3,6,-4
Cc1ccc(-c2nc3cc(NS(=O)(=O)c4ccc(C)cc4)ccc3o2)cc1,-2,-6,-3,3
Cc1ccc(NS(=O)(=O)c2ccc(NC(=O)c3cccs3)cc2)c(C)c1,-1,-1,-10,-14
Cc1ccc(C(=O)NNC(=O)CCC(=O)NCc2ccccc2)cc1Br,-4,4,-2,1
C=C1C(=O)c2sccc2C(c2ccc(OC)c(OC)c2)C1COC(C)=O (stereo not given),1,1,-11,60*
N#C/C(C(=O)Nc1ccc(Cl)cc1)=C(/S)Nc1ccccc1,-3,6,11,57*
COc1cc(CNC(=O)c2cc(-c3cc(F)ccc3OC(C)C)n[nH]2)cc(OC)c1,0,-6,2,8
